For data set [1], the target named is T1, 5-hydroxytryptamine receptor 6 (Homo sapiens, UniProt P50406). Description: Displacement of [3H]LSD from human cloned 5HT6 receptor expressed in human HeLa cells by glass fiber filtration assay. The data set is classed as cell-based. A digest of the protocol: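 Radioligand binding to human cloned 5-HT6 receptors stably expressed in HeLa cells. Ki values were determined.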
Background: In a radioligand displacement assay an active substance lowers the binding of a labelled ligand.

Data set [2] can be described thus: Selectivity ratio of IC50 for histamine H1 receptor to IC50 for human recombinant 5HT6 receptor.
Data set [3] is described as follows: Metabolic stability in human liver microsomes at 2.5 uM after 0.5 hrs. In kind it is ADME, Microsome. A digest of the protocol: (§1)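 Wistar rat or human liver microsomes were incubated with 2.5 µM compound for 0.5 h, and % metabolized was measured.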
Background: Liver microsomes are vesicles of endoplasmic reticulum, rich in cytochrome P450 enzymes.

The nature of data set [4]: Metabolic stability in Wistar rat liver microsomes at 2.5 uM after 0.5 hrs. In kind it is ADME, Microsome. The procedure, abridged: as §1
The target of data set [5] is T1, 5-hydroxytryptamine receptor 6. Description: Antagonist activity at human recombinant 5HT6 receptor expressed in CHO cells assessed as inhibition of 5-HT-stimulated cAMP accumulation by luminometry. The data set is classed as functional, cell-based. A digest of the protocol: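 Non-radioactive cell-based functional assay in CHO cells expressing 5-HT6 receptor; antagonism read as inhibition of 5-HT-stimulated cAMP accumulation. IC50 and Kb values derived, each the mean of two experiments.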
For orientation: Changes in cAMP serve as a functional read-out for many G protein-coupled receptors.

Data set [6] concerns the target Cytochrome P450 2D6 (Homo sapiens, UniProt P10635). Description: Inhibition of human CYP2D6. In kind it is ADME. The procedure, abridged:
(§2)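 Isoform-selective assays using heterologously expressed human CYP2D6 or CYP3A4. IC50 is the mean of duplicate determinations.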

The nature of data set [7]: Selectivity ratio of IC50 for NET to IC50 for human recombinant 5HT6 receptor.
Data set [8] in a line: Selectivity ratio of IC50 for SERT to IC50 for human recombinant 5HT6 receptor.
The target in data set [9] is Cytochrome P450 3A4 (Homo sapiens, UniProt P08684). Description: Inhibition of human CYP3A4. The data set is classed as ADME. The procedure, abridged:
as §2

Data set [10] is described as follows: Selectivity ratio of IC50 for dopamine D2 receptor to IC50 for human recombinant 5HT6 receptor.
Data set [11] can be described thus: AUC in Wistar rat at 5 mg/kg, po. The arrangement: dose 5 mg/kg, route oral. The note with it: plasma. The data set is classed as ADME, organism-based. A digest of the protocol:
(§3)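 Fasted male Wistar rats received a 5 mg/kg dose orally or iv, with water for injection as vehicle for both routes. n = 3 per route. Plasma parameters were derived per route: AUC, Cmax, t1/2, Vz, clearance, and oral bioavailability (F).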

Data set [12] in a line: AUC in Wistar rat at 5 mg/kg, iv. The data set is classed as ADME, organism-based. Also on record: dose 5 mg/kg, route intravenous. The conditions noted are these: plasma. The procedure, abridged: as §3
Data set [13] is described as follows: Half life in Wistar rat at 5 mg/kg, iv. The data set is classed as ADME, organism-based. The arrangement: dose 5 mg/kg, route intravenous. The note with it: in vivo. A digest of the protocol: as §3
Data set [14] concerns Rattus norvegicus. Description: Apparent volume of distribution in Wistar rat at 5 mg/kg, po. The data set is classed as ADME, organism-based. Also on record: dose 5 mg/kg, route oral. The conditions noted are these: in vivo. The procedure, abridged:
as §3

The nature of data set [15]: Cmax in Wistar rat at 5 mg/kg, po. In kind it is ADME, organism-based. Also on record: dose 5 mg/kg, route oral. The conditions noted are these: in vivo. A digest of the protocol: as §3
The species entered for data set [16] is Rattus norvegicus. The conditions noted are these: 10 mg/kg.
Data set [17] is described as follows: Oral bioavailability in Wistar rat at 5 mg/kg. In kind it is ADME, organism-based. The conditions noted are these: in vivo. A digest of the protocol: as §3
Data set [18] in a line: Cmax in Wistar rat at 5 mg/kg, iv. The data set is classed as ADME, organism-based. The note with it: in vivo. Also on record: dose 5 mg/kg, route intravenous. The procedure, abridged:
as §3

The subject of data set [19] is Rattus norvegicus. Description: Cognitive enhancing effect in Wistar rat at 10 mg/kg, po by novel object recognition test. In kind it is functional, organism-based. The arrangement: dose 10 mg/kg. The procedure, abridged: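 Novel object recognition test in male Wistar rats. Drug or vehicle (PEG 400 50% v/v, 1 mL/kg) was given p.o. 60 min before the test, n=6-9/group. Read-out was exploration time of the familiar versus the novel object, given as mean SEM and analysed by paired t test.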

Data set [20] is described as follows: Half life in Wistar rat at 5 mg/kg, po. In kind it is ADME, organism-based. The arrangement: dose 5 mg/kg, route oral. The note with it: in vivo. The procedure, abridged:
as §3

Data set [21] in a line: Clearance in Wistar rat at 5 mg/kg, po. The arrangement: dose 5 mg/kg, route oral. In kind it is ADME, organism-based. The note with it: in vivo. A digest of the protocol:
as §3

Data set [22] is described as follows: Clearance in Wistar rat at 5 mg/kg, iv. The data set is classed as ADME, organism-based. The conditions noted are these: in vivo. The arrangement: dose 5 mg/kg, route intravenous. A digest of the protocol:
as §3

Data set [23] can be described thus: Apparent volume of distribution in Wistar rat at 5 mg/kg, iv. The data set is classed as ADME, organism-based. The arrangement: dose 5 mg/kg, route intravenous. The note with it: in vivo, read-out: Vz. A digest of the protocol: as §3

Activity calls are given as the source filed them. The rule behind the calls is not given here.

T1 sequence (P50406 whole entry): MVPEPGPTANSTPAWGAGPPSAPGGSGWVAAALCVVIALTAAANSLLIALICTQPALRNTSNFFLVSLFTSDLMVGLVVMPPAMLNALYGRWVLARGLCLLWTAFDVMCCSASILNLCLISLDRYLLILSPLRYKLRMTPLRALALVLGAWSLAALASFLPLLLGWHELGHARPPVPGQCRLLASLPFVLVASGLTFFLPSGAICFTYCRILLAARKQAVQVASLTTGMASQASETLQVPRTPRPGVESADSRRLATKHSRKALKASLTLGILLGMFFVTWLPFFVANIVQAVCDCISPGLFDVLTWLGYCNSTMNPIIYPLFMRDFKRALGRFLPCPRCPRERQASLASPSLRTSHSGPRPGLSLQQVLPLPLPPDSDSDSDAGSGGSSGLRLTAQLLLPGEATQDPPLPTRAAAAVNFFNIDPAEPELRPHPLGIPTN
Sequence of Cytochrome P450 3A4 (P08684 whole entry): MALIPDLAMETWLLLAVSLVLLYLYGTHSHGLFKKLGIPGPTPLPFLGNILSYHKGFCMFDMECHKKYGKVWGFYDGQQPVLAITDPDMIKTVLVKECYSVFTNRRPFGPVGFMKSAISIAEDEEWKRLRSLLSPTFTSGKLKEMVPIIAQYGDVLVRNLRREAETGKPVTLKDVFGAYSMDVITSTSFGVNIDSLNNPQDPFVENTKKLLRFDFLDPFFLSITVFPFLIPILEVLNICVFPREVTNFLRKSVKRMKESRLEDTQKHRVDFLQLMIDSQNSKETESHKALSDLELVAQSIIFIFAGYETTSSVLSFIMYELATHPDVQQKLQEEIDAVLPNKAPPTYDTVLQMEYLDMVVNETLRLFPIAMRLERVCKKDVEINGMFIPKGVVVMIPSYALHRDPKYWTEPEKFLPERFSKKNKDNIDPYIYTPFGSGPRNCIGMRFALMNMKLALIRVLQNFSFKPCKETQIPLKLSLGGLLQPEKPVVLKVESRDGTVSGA
Sequence of Cytochrome P450 2D6 (P10635 whole entry, canonical isoform): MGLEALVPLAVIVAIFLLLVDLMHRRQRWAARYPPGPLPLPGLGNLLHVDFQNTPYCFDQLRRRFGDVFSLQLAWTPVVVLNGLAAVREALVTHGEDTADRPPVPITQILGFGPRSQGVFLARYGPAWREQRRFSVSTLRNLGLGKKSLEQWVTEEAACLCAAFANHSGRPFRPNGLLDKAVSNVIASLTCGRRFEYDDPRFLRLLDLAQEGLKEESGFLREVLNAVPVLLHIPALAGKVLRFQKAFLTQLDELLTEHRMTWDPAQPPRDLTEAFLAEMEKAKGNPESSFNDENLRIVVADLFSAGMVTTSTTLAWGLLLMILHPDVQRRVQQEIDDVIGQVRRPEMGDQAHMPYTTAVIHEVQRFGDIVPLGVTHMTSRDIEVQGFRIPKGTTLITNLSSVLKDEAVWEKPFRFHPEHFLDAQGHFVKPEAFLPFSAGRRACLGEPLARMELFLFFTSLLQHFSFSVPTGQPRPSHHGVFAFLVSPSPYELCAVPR

On to `CCN1CCN(c2cn(S(=O)(=O)c3ccc(OC)cc3)c3cc(Cl)ccc23)CC1`, for which the Ki (commonly a dissociation constant, usually derived from enzyme kinetics or from competition with a known ligand) in data set [1] was 82.3 nM.
`CN1CCN(c2cn(S(=O)(=O)c3ccccc3Br)c3cc(Cl)ccc23)CC1` gave a Ki in data set [1] of 30.2 nM.
As to `CN1CCN(c2cn(S(=O)(=O)c3ccc(F)cc3)c3ccccc23)CC1`, the Ratio IC50 in [2], in [7], in data set [8] and in [10] was greater than 50 throughout. Also, the % metabolism at 0.5 h, 2.5 µM in [3] worked out at 85%; in data set [4], 99%. In addition, the IC50 (usually the concentration at which inhibition is half-maximal) in data set [5] was determined as 292 nM; in data set [6], 26400 nM; in [9] it was 4770 nM. Also, in data set [5], the Kb (in general, the affinity of an antagonist, worked out from how it opposes an agonist) was 0.5 nM. In data set [1], affinity was put at a Ki of 11.8 nM.
As to `CCN1CCN(c2cn(S(=O)(=O)c3ccc(C(C)C)cc3)c3ccc(Br)cc23)CC1`, in [1], the Ki stood at 30.1 nM.
For the compound `CC(C)c1ccc(S(=O)(=O)n2cc(N3CCN(C)CC3)c3ccccc32)cc1`, the values for the AUC in [11] and in data set [12] were 59 ng·h/mL and 674 ng·h/mL, respectively. Moreover, the half-life – broadly, how long it takes for the measured level to halve – in data set [13] was 4.47 h; in data set [20], 2.35 h. In addition, in data set [14], the Vz turned out to be 436 L/kg. In addition, the Cmax (commonly the peak of the concentration-time curve) amounted to 40 ng/mL in data set [15] and 365 ng/mL in [18]. Further, the inhibition result in data set [16] is “Active”. Also, in data set [17], the bioavailability (usually dose-corrected exposure relative to a reference, in per cent) stood at 8%. In addition, the result in data set [19] was Active. Further, the Ratio IC50 in data set [2], in [7], in [8] and in data set [10] was greater than 50 in each case. For the same compound, the % metabolism at 0.5 h, 2.5 µM is 80% in [3] and 95% in data set [4]. Besides, the IC50 in data set [5] turned out to be 310 nM; in data set [6], 39200 nM; in data set [9], 5540 nM. Further, in data set [5], the Kb was 0.53 nM. Also, the CL/F – broadly, the apparent clearance, not corrected for the fraction that reaches the circulation – in data set [21] turned out to be 2200 mL/min/kg. Also, the clearance (usually the rate of elimination divided by the concentration) in data set [22] is 133 mL/min/kg. Moreover, in data set [23], the Vd was determined as 51.8 L/kg. This compound showed an inhibition constant Ki in [1] of 3.4 nM.
`CCN1CCN(c2cn(S(=O)(=O)c3ccc(F)cc3)c3ccc(Br)cc23)CC1` showed a Ki in data set [1] of 10.6 nM.
The same measure, in the same setting: then `CN1CCN(c2cn(S(=O)(=O)c3ccccc3Br)c3ccc(Br)cc23)CC1`, with 10.2 nM; and `CN1CCN(c2cn(S(=O)(=O)c3cccc(Cl)c3)c3ccccc23)CC1`, with 10.8 nM; and `CCN1CCN(c2cn(S(=O)(=O)c3cc(OC)ccc3OC)c3cc(Cl)ccc23)CC1`, with 63.5 nM.
The compound `CC(C)c1ccc(S(=O)(=O)n2cc(N3CCN(C)CC3)c3cc(Br)ccc32)cc1` showed a Ki in [1] of 23.2 nM.
`CN1CCN(c2cn(S(=O)(=O)c3cccc(Cl)c3)c3ccc(Br)cc23)CC1`: the Ratio IC50 in [2], in [7], in [8] and in [10] was greater than 50 each time. Further, in [5], the IC50 amounted to 1530 nM. The Kb in data set [5] came to 3 nM. This compound also registered a Ki in data set [1] of 7.8 nM.
With `CN1CCN(c2cn(S(=O)(=O)c3ccccc3Br)c3ccccc23)CC1`, in data set [1], the Ki was 15.2 nM.
`CC(C)c1ccc(S(=O)(=O)n2cc(N3CCN(C)CC3)c3ccc(Cl)cc32)cc1`: the Ki in data set [1] is 55.3 nM.
Still for that read-out and setting: the result for `CCN1CCN(c2cn(S(=O)(=O)c3ccc4ccccc4c3)c3cc(Cl)ccc23)CC1` reads 25.5 nM.
For `CCN1CCN(c2cn(S(=O)(=O)c3ccc(F)cc3)c3ccc(Cl)cc23)CC1`, the Ratio IC50 in data set [2], in data set [7], in [8] and in [10] was greater than 50 in each case. Also, in data set [5], the IC50 was determined as 1780 nM. For the same compound, the Kb in data set [5] was found to be 3.5 nM. The affinity in [1], expressed as Ki, was 10.7 nM.
Turning to `CN1CCN(c2cn(S(=O)(=O)c3ccccc3)c3ccccc23)CC1`, the affinity in [1] corresponds to a Ki of 15.9 nM.
Take `CN1CCN(c2cn(S(=O)(=O)c3ccc(F)cc3)c3ccc(Br)cc23)CC1`: the Ratio IC50 in [2], in data set [7], in data set [8] and in data set [10] was greater than 50 throughout. For the same compound, the results for the % metabolism at 0.5 h, 2.5 µM in data set [3] and in [4] were 96% and 99%, respectively. The figures for the IC50 in [5], in data set [6] and in data set [9] were 322 nM, 28800 nM and 4610 nM, respectively. For the same compound, the Kb in [5] was 0.6 nM. The affinity in data set [1], expressed as Ki, was 9.2 nM.
In [1], `CCN1CCN(c2cn(S(=O)(=O)c3ccc(C(C)C)cc3)c3ccc(Cl)cc23)CC1` had a Ki of 30.5 nM.
On the same count and under the same terms, then `CCN1CCN(c2cn(S(=O)(=O)c3ccccc3Br)c3ccc(Cl)cc23)CC1`, with 20.3 nM; and `CCN1CCN(c2cn(S(=O)(=O)c3ccc(C(C)C)cc3)c3ccccc23)CC1`, with 8.6 nM.
